# Data: ChEMBL document CHEMBL4689842, “EUbOPEN Chemogenomics Library wave 1” (2021)
# Key:
# Fibroblast = test: Incucyte cell viability with human fibroblast; format: toxicity, cell-based; details: 10 µM, compound concentration 10 uM; note: filed as whole numbers so only -1 and 0 and 1 occur
# HEK-293T = test: Multiplex assay against HEK293T; format: toxicity, cell-based; details: human;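 for Population Tubulin-Different-Phenotype (%): share of the cells with healthy nuclei that show this phenotype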
# Summary of the method: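 At seeding, live cells were stained with Hoechst33342, BioTracker Green Microtubule Cytoskeleton Dye, MitoTracker Red and Annexin V Alexa Fluor 680. After compound addition they were imaged on a CQ1 microscope at 37°C and 5% CO2, and CellPathfinder machine-learning gating sorted them into Hoechst high-intensity objects or normal cells, with normal cells further split into healthy, pyknosed or fragmented nuclei and pyknosed cells into mitotic or apoptotic. Tubulin, mitochondrial-mass and membrane-permeability phenotypes are given as per cents of cells with healthy nuclei.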
# [1] = 12 h, 1 µM, compound concentration 1 uM, replicate 1
# [2] = 12 h, 1 µM, compound concentration 1 uM, replicate 2
# [3] = 12 h, 10 µM, compound concentration 10 uM, replicate 1
# [4] = 12 h, 10 µM, compound concentration 10 uM, replicate 2
# [5] = 24 h, 1 µM, compound concentration 1 uM, replicate 1
# [6] = 24 h, 1 µM, compound concentration 1 uM, replicate 2
# [7] = 24 h, 10 µM, compound concentration 10 uM, replicate 1
# [8] = 24 h, 10 µM, compound concentration 10 uM, replicate 2
# [9] = 48 h, 1 µM, compound concentration 1 uM, replicate 1
# [10] = 48 h, 1 µM, compound concentration 1 uM, replicate 2
# [11] = 48 h, 10 µM, compound concentration 10 uM, replicate 1
# [12] = 48 h, 10 µM, compound concentration 10 uM, replicate 2
smiles,measurement,setting,value
C[C@@H](Oc1cc(-n2cnc3ccc(CN4CCN(C)CC4)cc32)sc1C(N)=O)c1ccccc1C(F)(F)F [GSK-461364],Growth Rate,"Fibroblast; 0 h, replicate number 2, timepoint 0 hours",0
same,Growth Rate,"Fibroblast; 6 h, replicate number 1, timepoint 6 hours",0
same,Growth Rate,"Fibroblast; 6 h, replicate number 2, timepoint 6 hours",1
same,Growth Rate,"Fibroblast; 12 h, replicate number 1, timepoint 12 hours",0
same,Growth Rate,"Fibroblast; 18 h, replicate number 1, timepoint 18 hours",0
same,Growth Rate,"Fibroblast; 24 h, replicate number 1, timepoint 24 hours",0
same,Population Apoptotic (%),HEK-293T; [1],62%
same,Population Fragmented Nuclei (%),HEK-293T; [1],14%
same,Population Healthy Nuclei (%),HEK-293T; [1],19%
same,Population Hoechst High Intensity Objects (%),HEK-293T; [1],17%
same,Population Membrane Permeable-Phenotype (%),HEK-293T; [1],5%
same,Population Mitochondria Different-Phenotype (%),HEK-293T; [1],98%
same,Population Mitotic Cells (%),HEK-293T; [1],37%
same,Population Normal (%),HEK-293T; [1],82%
same,Population Pyknosed Nuclei (%),HEK-293T; [1],65%
same,Population Tubulin-Different-Phenotype (%),HEK-293T; [1],96%
same,Total Cell Count,HEK-293T; [1],322
same,Population Apoptotic (%),HEK-293T; [2],27%
same,Population Fragmented Nuclei (%),HEK-293T; [2],10%
same,Population Healthy Nuclei (%),HEK-293T; [2],33%
same,Population Hoechst High Intensity Objects (%),HEK-293T; [2],4%
same,Population Membrane Permeable-Phenotype (%),HEK-293T; [2],20%
same,Population Mitochondria Different-Phenotype (%),HEK-293T; [2],60%
same,Population Mitotic Cells (%),HEK-293T; [2],72%
same,Population Normal (%),HEK-293T; [2],95%
same,Population Pyknosed Nuclei (%),HEK-293T; [2],56%
same,Population Tubulin-Different-Phenotype (%),HEK-293T; [2],71%
same,Total Cell Count,HEK-293T; [2],142
same,Population Apoptotic (%),HEK-293T; [3],80%
same,Population Fragmented Nuclei (%),HEK-293T; [3],16%
same,Population Healthy Nuclei (%),HEK-293T; [3],11%
same,Population Hoechst High Intensity Objects (%),HEK-293T; [3],22%
same,Population Membrane Permeable-Phenotype (%),HEK-293T; [3],7%
same,Population Mitochondria Different-Phenotype (%),HEK-293T; [3],100%
same,Population Mitotic Cells (%),HEK-293T; [3],19%
same,Population Normal (%),HEK-293T; [3],77%
same,Population Pyknosed Nuclei (%),HEK-293T; [3],71%
same,Population Tubulin-Different-Phenotype (%),HEK-293T; [3],74%
same,Total Cell Count,HEK-293T; [3],294
same,Population Apoptotic (%),HEK-293T; [4],66%
same,Population Fragmented Nuclei (%),HEK-293T; [4],11%
same,Population Healthy Nuclei (%),HEK-293T; [4],14%
same,Population Hoechst High Intensity Objects (%),HEK-293T; [4],10%
same,Population Membrane Permeable-Phenotype (%),HEK-293T; [4],12%
same,Population Mitochondria Different-Phenotype (%),HEK-293T; [4],75%
same,Population Mitotic Cells (%),HEK-293T; [4],33%
same,Population Normal (%),HEK-293T; [4],89%
same,Population Pyknosed Nuclei (%),HEK-293T; [4],73%
same,Population Tubulin-Different-Phenotype (%),HEK-293T; [4],62%
same,Total Cell Count,HEK-293T; [4],187
same,Population Apoptotic (%),HEK-293T; [5],66%
same,Population Fragmented Nuclei (%),HEK-293T; [5],14%
same,Population Healthy Nuclei (%),HEK-293T; [5],22%
same,Population Hoechst High Intensity Objects (%),HEK-293T; [5],16%
same,Population Membrane Permeable-Phenotype (%),HEK-293T; [5],0%
same,Population Mitochondria Different-Phenotype (%),HEK-293T; [5],98%
same,Population Mitotic Cells (%),HEK-293T; [5],33%
same,Population Normal (%),HEK-293T; [5],83%
same,Population Pyknosed Nuclei (%),HEK-293T; [5],62%
same,Population Tubulin-Different-Phenotype (%),HEK-293T; [5],96%
same,Total Cell Count,HEK-293T; [5],321
same,Population Apoptotic (%),HEK-293T; [6],38%
same,Population Fragmented Nuclei (%),HEK-293T; [6],8%
same,Population Healthy Nuclei (%),HEK-293T; [6],43%
same,Population Hoechst High Intensity Objects (%),HEK-293T; [6],3%
same,Population Membrane Permeable-Phenotype (%),HEK-293T; [6],12%
same,Population Mitochondria Different-Phenotype (%),HEK-293T; [6],54%
same,Population Mitotic Cells (%),HEK-293T; [6],61%
same,Population Normal (%),HEK-293T; [6],96%
same,Population Pyknosed Nuclei (%),HEK-293T; [6],47%
same,Population Tubulin-Different-Phenotype (%),HEK-293T; [6],75%
same,Total Cell Count,HEK-293T; [6],154
same,Population Apoptotic (%),HEK-293T; [7],81%
same,Population Fragmented Nuclei (%),HEK-293T; [7],26%
same,Population Healthy Nuclei (%),HEK-293T; [7],10%
same,Population Hoechst High Intensity Objects (%),HEK-293T; [7],25%
same,Population Membrane Permeable-Phenotype (%),HEK-293T; [7],4%
same,Population Mitochondria Different-Phenotype (%),HEK-293T; [7],100%
same,Population Mitotic Cells (%),HEK-293T; [7],18%
same,Population Normal (%),HEK-293T; [7],74%
same,Population Pyknosed Nuclei (%),HEK-293T; [7],63%
same,Population Tubulin-Different-Phenotype (%),HEK-293T; [7],45%
same,Total Cell Count,HEK-293T; [7],298
same,Population Apoptotic (%),HEK-293T; [8],86%
same,Population Fragmented Nuclei (%),HEK-293T; [8],12%
same,Population Healthy Nuclei (%),HEK-293T; [8],25%
same,Population Hoechst High Intensity Objects (%),HEK-293T; [8],5%
same,Population Membrane Permeable-Phenotype (%),HEK-293T; [8],0%
same,Population Mitochondria Different-Phenotype (%),HEK-293T; [8],97%
same,Population Mitotic Cells (%),HEK-293T; [8],13%
same,Population Normal (%),HEK-293T; [8],94%
same,Population Pyknosed Nuclei (%),HEK-293T; [8],62%
same,Population Tubulin-Different-Phenotype (%),HEK-293T; [8],63%
same,Total Cell Count,HEK-293T; [8],207
same,Population Apoptotic (%),HEK-293T; [9],66%
same,Population Fragmented Nuclei (%),HEK-293T; [9],22%
same,Population Healthy Nuclei (%),HEK-293T; [9],18%
same,Population Hoechst High Intensity Objects (%),HEK-293T; [9],22%
same,Population Membrane Permeable-Phenotype (%),HEK-293T; [9],2%
same,Population Mitochondria Different-Phenotype (%),HEK-293T; [9],95%
same,Population Mitotic Cells (%),HEK-293T; [9],33%
same,Population Normal (%),HEK-293T; [9],77%
same,Population Pyknosed Nuclei (%),HEK-293T; [9],59%
same,Population Tubulin-Different-Phenotype (%),HEK-293T; [9],97%
same,Total Cell Count,HEK-293T; [9],325
same,Population Apoptotic (%),HEK-293T; [10],67%
same,Population Fragmented Nuclei (%),HEK-293T; [10],10%
same,Population Healthy Nuclei (%),HEK-293T; [10],60%
same,Population Hoechst High Intensity Objects (%),HEK-293T; [10],2%
same,Population Membrane Permeable-Phenotype (%),HEK-293T; [10],6%
same,Population Mitochondria Different-Phenotype (%),HEK-293T; [10],53%
same,Population Mitotic Cells (%),HEK-293T; [10],32%
same,Population Normal (%),HEK-293T; [10],97%
same,Population Pyknosed Nuclei (%),HEK-293T; [10],28%
same,Population Tubulin-Different-Phenotype (%),HEK-293T; [10],76%
same,Total Cell Count,HEK-293T; [10],191
same,Population Apoptotic (%),HEK-293T; [11],77%
same,Population Fragmented Nuclei (%),HEK-293T; [11],27%
same,Population Healthy Nuclei (%),HEK-293T; [11],4%
same,Population Hoechst High Intensity Objects (%),HEK-293T; [11],26%
same,Population Membrane Permeable-Phenotype (%),HEK-293T; [11],11%
same,Population Mitochondria Different-Phenotype (%),HEK-293T; [11],100%
same,Population Mitotic Cells (%),HEK-293T; [11],22%
same,Population Normal (%),HEK-293T; [11],73%
same,Population Pyknosed Nuclei (%),HEK-293T; [11],68%
same,Population Tubulin-Different-Phenotype (%),HEK-293T; [11],55%
same,Total Cell Count,HEK-293T; [11],287
same,Population Apoptotic (%),HEK-293T; [12],79%
same,Population Fragmented Nuclei (%),HEK-293T; [12],12%
same,Population Healthy Nuclei (%),HEK-293T; [12],31%
same,Population Hoechst High Intensity Objects (%),HEK-293T; [12],10%
same,Population Membrane Permeable-Phenotype (%),HEK-293T; [12],0%
same,Population Mitochondria Different-Phenotype (%),HEK-293T; [12],98%
same,Population Mitotic Cells (%),HEK-293T; [12],20%
same,Population Normal (%),HEK-293T; [12],89%
same,Population Pyknosed Nuclei (%),HEK-293T; [12],55%
same,Population Tubulin-Different-Phenotype (%),HEK-293T; [12],56%
same,Total Cell Count,HEK-293T; [12],204
